ChEMBL document CHEMBL4689842, “EUbOPEN Chemogenomics Library wave 1” (2021)
Several values for one entry are separate records, joined by “and”; a condition that tells them apart may be missing. Identical values can stand only once.

Test system: HEK-293T
Experiment: Multiplex assay against HEK293T
Assay type: toxicity, cell-based
Conditions: human
Outline: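 Live cells were stained at seeding with Hoechst33342, BioTracker Green Microtubule Cytoskeleton Dye, MitoTracker Red and Annexin V Alexa Fluor 680, then imaged on a CQ1 microscope at 37°C and 5% CO2 after compound addition. CellPathfinder machine-learning gating split cells into Hoechst high-intensity objects or normal cells. Normal cells were split into healthy, pyknosed or fragmented nuclei, and pyknosed cells into mitotic or apoptotic. Tubulin, mitochondrial-mass and membrane-permeability phenotypes are per cents of healthy-nucleus cells.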

[1] = 12 h, 1 µM, compound concentration 1 uM, replicate 1
[2] = 12 h, 1 µM, compound concentration 1 uM, replicate 2
[3] = 12 h, 10 µM, compound concentration 10 uM, replicate 1
[4] = 12 h, 10 µM, compound concentration 10 uM, replicate 2
[5] = 24 h, 1 µM, compound concentration 1 uM, replicate 1
[6] = 24 h, 1 µM, compound concentration 1 uM, replicate 2
[7] = 24 h, 10 µM, compound concentration 10 uM, replicate 1
[8] = 24 h, 10 µM, compound concentration 10 uM, replicate 2

CCC1=C[C@@H]2C[N@](C1)Cc1c([nH]c3ccccc13)[C@@](C(=O)OC)(c1cc3c(cc1OC)N(C)[C@H]1[C@@](O)(C(=O)OC)[C@H](OC(C)=O)[C@]4(CC)C=CCN5CC[C@]31[C@@H]54)C2.O=C(O)C(O)C(O)C(=O)O.O=C(O)C(O)C(O)C(=O)O [VINORELBINE TARTRATE]
Population Apoptotic (%) [1]: 25% and 14%
Population Fragmented Nuclei (%) [1]: 25% and 16%
Population Healthy Nuclei (%) [1]: 32% and 48%
Population Hoechst High Intensity Objects (%) [1]: 18% and 15%
Population Mitochondria Different-Phenotype (%) [1]: 18% and 9%
Population Mitotic Cells (%) [1]: 75% and 85%
Population Normal (%) [1]: 81% and 84%
Population Pyknosed Nuclei (%) [1]: 41% and 35%
Total Cell Count [1]: 502 and 565
Population Apoptotic (%) [2]: 17% and 8%
Population Fragmented Nuclei (%) [2]: 3% and 4%
Population Healthy Nuclei (%) [2]: 57% and 63%
Population Hoechst High Intensity Objects (%) [2]: 4% and 3%
Population Membrane Permeable-Phenotype (%) [2]: 12% and 0%
Population Mitochondria Different-Phenotype (%) [2]: 27% and 14%
Population Mitotic Cells (%) [2]: 83% and 91%
Population Normal (%) [2]: 95% and 96%
Population Pyknosed Nuclei (%) [2]: 38% and 31%
Total Cell Count [2]: 945 and 1247
Population Apoptotic (%) [3]: 31% and 19%
Population Fragmented Nuclei (%) [3]: 29% and 13%
Population Healthy Nuclei (%) [3]: 22% and 49%
Population Hoechst High Intensity Objects (%) [3]: 19% and 15%
Population Mitochondria Different-Phenotype (%) [3]: 13% and 9%
Population Mitotic Cells (%) [3]: 68% and 80%
Population Normal (%) [3]: 80% and 84%
Population Pyknosed Nuclei (%) [3]: 48% and 37%
Total Cell Count [3]: 499 and 592
Population Apoptotic (%) [4]: 13% and 7%
Population Fragmented Nuclei (%) [4]: 3%
Population Healthy Nuclei (%) [4]: 54% and 62%
Population Hoechst High Intensity Objects (%) [4]: 2%
Population Membrane Permeable-Phenotype (%) [4]: 10% and 0%
Population Mitochondria Different-Phenotype (%) [4]: 22% and 16%
Population Mitotic Cells (%) [4]: 86% and 92%
Population Normal (%) [4]: 97%
Population Pyknosed Nuclei (%) [4]: 41% and 33%
Total Cell Count [4]: 964 and 1090
Population Apoptotic (%) [5]: 13% and 28%
Population Fragmented Nuclei (%) [5]: 15% and 27%
Population Healthy Nuclei (%) [5]: 47% and 33%
Population Hoechst High Intensity Objects (%) [5]: 12% and 20%
Population Membrane Permeable-Phenotype (%) [5]: 0% and 13%
Population Mitotic Cells (%) [5]: 86% and 71%
Population Normal (%) [5]: 87% and 79%
Population Pyknosed Nuclei (%) [5]: 36% and 38%
Total Cell Count [5]: 530 and 459
Population Apoptotic (%) [6]: 14% and 8%
Population Fragmented Nuclei (%) [6]: 7% and 9%
Population Healthy Nuclei (%) [6]: 36% and 69%
Population Hoechst High Intensity Objects (%) [6]: 6% and 3%
Population Membrane Permeable-Phenotype (%) [6]: 8%
Population Mitochondria Different-Phenotype (%) [6]: 28%
Population Mitotic Cells (%) [6]: 85% and 91%
Population Normal (%) [6]: 93% and 96%
Population Pyknosed Nuclei (%) [6]: 55% and 21%
Total Cell Count [6]: 914 and 1303
Population Apoptotic (%) [7]: 20% and 38%
Population Fragmented Nuclei (%) [7]: 16% and 29%
Population Healthy Nuclei (%) [7]: 45% and 26%
Population Hoechst High Intensity Objects (%) [7]: 9% and 20%
Population Mitochondria Different-Phenotype (%) [7]: 10% and 13%
Population Mitotic Cells (%) [7]: 79% and 61%
Population Normal (%) [7]: 90% and 79%
Population Pyknosed Nuclei (%) [7]: 37% and 44%
Total Cell Count [7]: 529 and 482
Population Apoptotic (%) [8]: 11% and 5%
Population Fragmented Nuclei (%) [8]: 3% and 6%
Population Healthy Nuclei (%) [8]: 37% and 72%
Population Hoechst High Intensity Objects (%) [8]: 3% and 2%
Population Membrane Permeable-Phenotype (%) [8]: 9% and 0%
Population Mitotic Cells (%) [8]: 88% and 94%
Population Normal (%) [8]: 96% and 97%
Population Pyknosed Nuclei (%) [8]: 58% and 21%
Total Cell Count [8]: 920 and 1144
